From PubChem
Measles CPE = compounds protecting cells from measles virus cytopathic effect, primary screen, measles RdRp inhibitor project, single point, MLSMR library, absorbance; Measles virus-infected cells, CPE protection; protection (pct of control), % at 4 µM; 1.5% of 140,000 active; in the data active means protection mostly above about 24%, no sharp cut-off; inactive means mostly below about 26%
Yeast lifespan up = compounds extending yeast replicative lifespan, primary screen, S. cerevisiae, OD615 | S. cerevisiae growth with nicotinamide; deaD strain in restrictive glucose medium | inhibition of the nicotinamide effect, % at 10 µM | 0.68% of 130,000 active;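 active means inhibition above a set limit, placed 3 SD over the median of all compounds, cut at about 26% in these data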;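 further: 0% = nicotinamide-treated wells and 100% = cells grown without nicotinamide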
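Material: Modified budding yeast, DeaD strain | Medium: Restrictive glucose medium | Probe or stimulus: 1.5 mM nicotinamide | Dosing: Single dose 10 µM compound, 0.25% DMSO | Times: 48 h at 30 °C | Technique: OD615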
RAM inhibit = inhibitors of the yeast RAM network, primary screen, dse1pr::URA3 reporter, 5-FOA selection | S. cerevisiae dse1pr::URA3 reporter, 5-FOA growth OD615, 2 d; analog-sensitive cbk1-as2 kinase mutant strain | inhibition, % at 50 µM | 1.8% of 190,000 active | AID 868, 2007;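 active means inhibition above a set limit, 3 SD over mean compound inhibition, cut at about 8.4% in these data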;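 further: 0% = DMSO-only wells with no growth and 100% = 10 µM 1-NA-PP1 full growth; inhibition rescues growth on 5-FOA so higher OD means more RAM inhibition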
Yeast growth inh = growth inhibitors of yeast BB579 in restrictive medium, primary screen, yeast lifespan-shortening project, S. cerevisiae | OD615, 48 h | inhibition, % at 10 µM | 0.51% of 140,000 active;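 active means inhibition above a set limit, 3 SD over the mean compound inhibition, cut at about 44% in these data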
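System: Saccharomyces cerevisiae DeaD strain BB579, replicative lifespan model yeast. Buffer or medium: restrictive glucose-based CSMM-D medium. Doses: one dose, 10 µM compound with 0.25% DMSO. Timing: 4 h preincubation and 48 h exposure at 30 °C. Detection: turbidity as optical density at 615 nm. Benchmarks: amphotericin B 10 µg/mL, positive.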
DAT uptake mod = changed hDAT dopamine uptake under cocaine IC80, either direction, primary screen, cocaine antagonist project, cell-based, LLC-PK1 hDAT, [14C]-dopamine uptake, MLSMR. LLC-PK1 hDAT cells, [14C]-dopamine uptake with cocaine IC80; actives deviate in either direction. B-score at 10 µM. 1.3% of 110,000 active. AID 449768, 2010;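 active means Z score or B-score, a plate-position-corrected score, falls beyond the plate's 99.7% confidence bounds, in either direction; inactive means both scores lie inside the 99.7% bounds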;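 further: scored against the spread of the other compound wells on the same plate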
Target sequence (Q01959 whole entry, looked up): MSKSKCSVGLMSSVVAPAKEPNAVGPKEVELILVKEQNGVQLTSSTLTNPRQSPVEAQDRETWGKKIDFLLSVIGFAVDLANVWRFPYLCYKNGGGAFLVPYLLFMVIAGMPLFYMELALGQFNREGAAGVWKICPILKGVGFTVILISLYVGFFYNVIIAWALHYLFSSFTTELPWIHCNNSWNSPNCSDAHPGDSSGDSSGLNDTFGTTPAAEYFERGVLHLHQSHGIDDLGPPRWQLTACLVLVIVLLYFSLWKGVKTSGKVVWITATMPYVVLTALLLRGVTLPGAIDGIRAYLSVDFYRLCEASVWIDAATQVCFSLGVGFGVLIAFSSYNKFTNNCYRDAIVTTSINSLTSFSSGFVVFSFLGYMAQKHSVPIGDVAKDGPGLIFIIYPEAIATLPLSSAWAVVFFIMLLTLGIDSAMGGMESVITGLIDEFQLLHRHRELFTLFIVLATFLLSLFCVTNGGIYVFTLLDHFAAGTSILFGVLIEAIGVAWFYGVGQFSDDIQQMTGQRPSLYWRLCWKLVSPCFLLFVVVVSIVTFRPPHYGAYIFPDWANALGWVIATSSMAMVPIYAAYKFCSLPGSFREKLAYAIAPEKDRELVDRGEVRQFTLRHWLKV
WT yeast gro inh = growth inhibition of WT strain, primary screen, mitochondrial fusion inhibitor project, WT and mutant strains, chemical genetic; mitochondrial fusion phenotypic screen; 2.1% of 190,000 active; inhibition, % at 10 µM; in the data active means inhibition above about 58%; tested in S. cerevisiae
Starred values were filed as active, the others as inactive; / = no result shown. In the library only some 6.1% were active in any assay of this set; here they are far more common.

SMILES	Measles CPE	Yeast lifespan up	RAM inhibit	Yeast growth inh	DAT uptake mod	WT yeast gro inh
CCS(=O)(=O)C1=NN2C(=N)/C(=C\c3ccc(SCc4ccco4)o3)C(=O)N=C2S1	/	/	11*	/	/	23
CCOC(=O)N1CCN(C(=O)CSCc2nc(-c3ccccc3C)oc2C)CC1	31	-10	1	-23	0.57	-16
CCC(C)NS(=O)(=O)c1ccc(S(=O)(=O)N2CCCC3(CCCCC3)C2)cc1 (stereo unspecified)	3	-22	1	-28	1.2	37
CCN(CC)S(=O)(=O)c1ccc(C(=O)NCCSc2c[nH]c3ccccc23)cc1	8	0	8.7*	-23	0.46	7
CC1=[N+](C)N(c2ccccc2)C(=O)C1N=Cc1ccccc1Cl (stereo unspecified)	1	3	2	-15	/	-7
CCN(CC)S(=O)(=O)c1ccc(OC)c(NC(=O)Cc2cccs2)c1	/	/	1	/	/	4
NS(=O)(=O)c1cccc(NC(=O)COC(=O)Cc2ccc(S(=O)(=O)N3CCCCC3)s2)c1	/	/	8	/	/	1
O=[N+]([O-])c1ccc2nc(/C=C/c3ccc(Cl)cc3)[nH]c2c1	/	-13	0	-23	0.43	67*
CC1(C)CC(=NOC(=O)c2ccccc2)CC(C)(C)N1O	26	-6	0	74*	/	-18
Cn1c(CC(=O)Nc2ccccc2C(F)(F)F)c(Sc2ccccc2)c2ccccc21	5	2	4	-11	/	-11
Cc1cccnc1Nc1nc(-c2ccc(O)cc2O)cs1	19	-5	1	-5	5.4*	48
O=C1/C(=C/c2ccc(O)cc2)SC(=S)N1Cc1cccnc1	6	5	7	-41	/	3
Cc1ccc(NC(=O)CS(=O)CC(=O)Nc2ccc3c(c2)OCO3)cc1Cl (stereo unspecified)	0	-9	0	-38	-7.6*	-6
COc1ccc(-c2nc3oc4cc(OC)ccc4c(=O)c3c(=O)n2Cc2ccco2)cc1	8	27*	-1	-13	0.033	33
CCCCC1=CC2=CC(=O)C(C)(OC(=O)CC)C(=O)C2=CN1c1ccccc1 (stereo unspecified)	/	/	/	/	-2.9*	/
CCN(CC(=O)Nc1c(C(=O)OC)[nH]c2ccc(Cl)cc12)c1ccc2c(c1)OCO2	18	-8	3	-9	1.4	68*
CCc1ccccc1NC1=NCC(=O)N1C1CCCCC1	9	-2	0	-19	-1.6	-1
O=C(O)Cn1c(=S)sc2ccccc21	/	/	0	/	/	-22
FC(F)(F)c1nc2ccccc2n2c(-c3ccc(Cl)cc3)nnc12	1	-13	4	2	-0.32	-11
Cc1cccc(-c2noc(CN(C)S(=O)(=O)c3cc(Cl)ccc3Cl)n2)c1	20	-10	8.6*	-42	-0.34	24
Cc1ccc(C2C(C(=O)c3cccs3)=C(O)C(=O)N2c2nnc(C)s2)cc1 (stereo unspecified)	/	/	5	/	/	-3
COc1ccc(CCNC(=O)C2CC2)cc1OC	46*	-20	2	-30	-0.6	29
CC1(C)CC(=O)C2=C(C1)Nc1cc3c(cc1C2c1ccc(F)cc1)OCO3 (stereo unspecified)	10	-16	4	-33	-0.2	17
N#CC(c1ccccc1)c1ccc2c(C(F)(F)F)cc(C(F)(F)F)nc2n1 (stereo unspecified)	13	-6	2	-10	-0.18	74*
CCOc1ccccc1OCCOc1cccc(C(F)(F)F)c1	11	-10	0	-19	-1	18
SMILES	Measles CPE	Yeast lifespan up	RAM inhibit	Yeast growth inh	DAT uptake mod	WT yeast gro inh
CC1=CN2C(=N)/C(=C/c3ccc(Sc4ccc(C)cc4)o3)C(=O)N=C2S1	5	0	6	-20	/	77*
CC(C)NCCCCOc1ccc(Br)cc1Cl	/	/	2	/	/	8
O=[N+]([O-])c1ccc(C2Oc3ccccc3C3CC(c4ccccc4)=NN32)s1 (stereo unspecified)	19	-5	0	96*	/	96
S=C(Nc1cccc2ccccc12)NC1CCCCC1	/	/	0	/	/	75*
O=C(CSc1ccccc1C(=O)O)NCc1ccccc1	/	/	0	/	/	-5
O=C1CSC(c2ccccc2Br)N1c1ccc(Cl)cn1 (stereo unspecified)	/	/	8	/	/	67*
CC1(C)Cc2c(C#N)c(NCCc3ccccc3)nc(-c3ccco3)c2CO1	53*	-20	5	-55	-0.012	-2
O=C(O)C1CCCCC1C(=O)Nc1ccc(F)cc1F (stereo unspecified)	6	-12	0	-33	0.17	97*
CC(C)(C)n1nnnc1C(c1cccs1)N(Cc1ccccc1)Cc1ccco1 (stereo unspecified)	11	2	9.6*	-17	0.28	/
CCOc1ccc(N2C(=O)CC(N3CCC(NC(=O)Nc4ccccc4)CC3)C2=O)cc1 (stereo unspecified)	17	-4	0	-56	-2*	0
Cc1ccc(C)c(NC(=O)Cc2nc(CCl)cs2)c1	8	-5	2	-17	/	-2
Cc1cc(C)cc(NC(=O)C(NCCN2CCOCC2)c2ccccc2)c1 (stereo unspecified)	/	/	1	/	/	11
Cc1ccc(OCC(=O)Nc2ccc(S(=O)(=O)Nc3onc(C)c3C)cc2)cc1	13	-8	10*	-49	0.39	7
CCOc1cc(S(=O)(=O)NCc2ccncc2)ccc1Cl	/	/	0	/	/	4
COc1ccc(NC(=O)CSc2nnc(COc3ccccc3)n2Cc2ccco2)cc1OC	15	-8	9.9*	-72	0.24	-17
Cc1cc(NC(=O)COC(=O)c2ccccc2[N+](=O)[O-])no1	/	/	4	/	/	-4
CCSc1nnc(-c2cccnc2)n1-c1ccc(Cl)c(C)c1	14	1	1	-8	1	4
Cc1cccc2c(=O)cc(C)n(Cc3ccccc3)c12	36*	-6	2	-56	/	18
CCN1C(=O)c2cccc3c(NC(=O)c4cccc(N5C(=O)CCC5=O)c4)ccc1c23	7	-3	9.3*	-48	/	8
Cc1ccc(NC(=O)/C(C#N)=C/c2ccc(C)s2)c(C)c1	14	-3	4	-25	0.0098	-9
Oc1cccc2ccc(/C=C/c3cccs3)nc12	11	-18	0	59*	-0.68	52
